Screening data: PubChem BioAssay, several laboratories
Insulin prom up – insulin promoter activators in MIN6 cells, imaging, high-content screening, mouse beta cells; MIN6 insulin promoter-GFP reporter; hits give high values; z-score at 5 µM; hit rate 0.3% among 190,000; AID 1625, 2009;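 active = z-score above 3 at 5 µM with at least 500 cells counted in the well; inconclusive = wells under 500 cells, flagged as cytotoxic or low count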
Yeast life ext – compounds extending yeast replicative lifespan, primary screen, S. cerevisiae, OD615. S. cerevisiae growth with nicotinamide; deaD strain in restrictive glucose medium. inhibition of the nicotinamide effect, % at 10 µM. hit rate 0.68% among 130,000;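 active = inhibition above a set limit, placed 3 SD over the median of all compounds, cut at about 26% in these data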
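Measured by: optical density (absorbance) at 615 nm; System: modified budding yeast, DeaD strain; Medium: restrictive CSMM-D dextrose medium; Timing: 4 h preincubation then 48 h treatment at 30 °C.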
Insulin prom inh – inhibitors of insulin promoter-driven GFP, primary screen, imaging, TRM-6 cells (human fetal islet line), eGFP reporter, cell count; reporter expression induced with tamoxifen; hit rate 0.9% among 130,000; inhibition, % at 2 µM;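 active = inhibition above the mean plus 3 SD, with well images judged a real hit on visual review, cut at about 60% in these data, passing the limit was not always enough; inconclusive = inhibition over the cutoff but images rejected on review; inactive = inhibition not above the cutoff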
RAM inhibit – inhibitors of the yeast RAM network, primary screen, dse1pr::URA3 reporter, 5-FOA selection; AID 868, 2007; hit rate 1.8% among 190,000; inhibition, % at 50 µM; S. cerevisiae dse1pr::URA3 reporter, 5-FOA growth OD615, 2 d; analog-sensitive cbk1-as2 kinase mutant strain;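 active = inhibition above a set limit, 3 SD over mean compound inhibition, cut at about 8.4% in these data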;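 note: inhibition rescues growth on 5-FOA so higher OD means more RAM inhibition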
BB579 growth dn – growth inhibitors of yeast BB579 in restrictive medium, primary screen, yeast lifespan-shortening project, S. cerevisiae; OD615, 48 h; inhibition, % at 10 µM; hit rate 0.51% among 140,000; AID 804, 2007;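 active = inhibition above a set limit, 3 SD over the mean compound inhibition, cut at about 44% in these data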
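Assay system – yeast BB579 (DeaD) · Dosing – single compound dose of 10 µM, 0.25% DMSO final · Detection – OD615 turbidity measurement · Buffer or medium – CSMM-D restrictive synthetic medium containing dextrose (glucose) · Benchmarks – positive control amphotericin B 10 µg/mL · Incubation – 48 h exposure, 30 °C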
Numbers stand for hits; - = inactive; ? = inconclusive; . = not tested or not shown. In the library only some 3.1% were active in any assay of this set; here they are far more common.

SMILES	Insulin prom up	Yeast life ext	Insulin prom inh	RAM inhibit	BB579 growth dn
C=CCN1C(=O)S/C(=C\c2ccc(N3CCOCC3)cc2C)C1=O	-	-	-	8.6	-
C(=N\c1ncnc2sccc12)/NOCc1ccccc1	-	-	-	-	70
Cc1cccc2c1N(CCCOc1ccccc1)C(=O)C2=O	-	-	-	-	-
O=C(CCCC(=O)N(CC(=O)NC1CCCCC1)Cc1ccc2c(c1)OCO2)Nc1ccccn1	-	28	-	-	-
Cc1ccc(C(=O)Nc2sc(C)c(C)c2C(=O)c2ccccc2)cc1	-	-	-	-	-
Cc1ccsc1C(C(=O)NC(C)(C)C)N(C(=O)c1csnn1)c1ccccc1 (configuration not stated)	-	.	-	10	.
C=CC(C)N1C(=O)S/C(=C\c2ccc(N3CCOCC3)cc2C)C1=O (configuration not stated)	-	-	-	-	-
Cc1ccc(N=Nc2c(O)n(CN3CCOCC3)c3ccccc23)cc1	.	-	-	-	-
O=[N+]([O-])c1ccc(/C=N/Nc2nc(N3CCCCC3)nc(N3CCCCC3)n2)cc1	-	.	.	-	.
Cc1ccc(/C=N/NC(=O)c2ccc(C(=O)N/N=C/c3ccc(C)s3)o2)s1	.	-	-	10	-
COc1ccc(/C=C/C(=O)N(Cc2cccs2)C2CCS(=O)(=O)C2)cc1 (configuration not stated)	-	.	.	.	.
COc1ccc(-c2[nH]ncc2/C=N/NC(=O)c2ccc(Br)cc2)c(OC)c1	-	-	-	-	-
O=C(Cn1c(-c2cncs2)nc2ccccc21)NCCc1ccccc1	-	-	.	-	-
CCNC(=O)COC(=O)COc1ccc(Cl)cc1C	-	-	-	-	-
Cc1ccc(S(=O)(=O)N(CC(=O)Nc2cccc(N(C)S(C)(=O)=O)c2)c2ccc(Cl)c(Cl)c2)cc1	-	-	-	-	-
N=C1N(/N=C/c2ccccc2)C(=Nc2ccccc2)C(=S)N1c1ccccc1	?	.	-	-	-
Cc1ccc(NC(=O)CNCCCN2CCOCC2)cc1S(=O)(=O)N1CCCCC1	-	.	.	.	.
Cc1ccc(-n2c3c(c(=O)[nH]c2=O)C(C(F)(F)F)(C(F)(F)F)NC(=O)N3)cc1	3	-	-	-	-
O=S(=O)(Nc1nc(-c2sccc2Cl)cs1)c1cc(Cl)ccc1Cl	.	46	-	-	-
CCC(C)Oc1nc2ccccc2nc1NS(=O)(=O)c1ccccc1 (configuration not stated)	.	26.0	-	-	-
CCC1(C)Cc2nc3[nH]c(=S)n(-c4ccccc4)c(=O)c3cc2CO1 (configuration not stated)	-	-	-	8.5	-
O=C(C1CC1c1ccccc1)N1CCN(c2cccc(Cl)c2)CC1 (configuration not stated)	-	-	.	9.5	-
CCC(C)N(C(=O)COc1ccc(NC(C)=O)cc1)C1CCS(=O)(=O)C1 (configuration not stated)	-	.	.	-	.
CCc1ccc(NC(=O)C2(c3ccccc3)CC2(Cl)Cl)cc1 (configuration not stated)	-	-	-	8.5	-
COc1ccc(Cl)cc1NC(=O)c1ccoc1C	-	-	-	-	-
SMILES	Insulin prom up	Yeast life ext	Insulin prom inh	RAM inhibit	BB579 growth dn
O=C(c1cccc(F)c1)n1nnc2ccccc21	-	-	81	-	-
COc1ccccc1N1C(C)=CC(=C(C#N)c2nc3ccccc3s2)C=C1C	-	-	.	8.5	-
CCOc1ccc2nc(SCC)[nH]c2c1	-	-	86	-	-
O=C1CSC(c2cccnc2)N1Cc1ccc(Cl)cc1Cl (configuration not stated)	-	.	.	.	.
Cc1ccc(NC2=C(Cl)C(=O)OC2OC(=O)c2ccc(C)cc2)cc1 (configuration not stated)	.	.	.	9.9	.
CN(C)c1ccc(N2CC(C)(C)C2=O)cc1	-	.	-	-	.
Cc1cc(C(=O)COC(=O)c2ccc(O)cc2)c(C)n1Cc1ccco1	-	-	-	-	-
CCn1nnc2sc3c(c2c1=O)CCC(C)C3 (configuration not stated)	3.6	-	78	-	-
Cc1ccc(-c2nn(-c3ccccc3)cc2C(=O)Nc2ccc(C(=O)O)cc2)cc1	-	.	-	9.6	.
CCOC(=O)C1CC(=O)c2cc(OC)c(OC)cc2C1 (configuration not stated)	-	.	.	.	.
c1ccc(Nc2nc(NCc3ccco3)c3ccccc3n2)cc1	-	.	.	.	.
CCC1C(=O)N=C(SCC(=O)Nc2ccccc2)NC1=O (configuration not stated)	-	.	-	-	51
Cc1cccc2nc(CSc3nc4cc([N+](=O)[O-])ccc4s3)cn12	-	-	-	-	-
Cc1ccccc1NC(=O)CN1C(=O)C2C3CC(C(Br)C3Br)C2C1=O (configuration not stated)	.	-	.	-	-
O=C(Nc1nc(N2C(=O)c3ccccc3C2=O)n(-c2ccccc2)n1)c1ccccc1	-	-	-	-	-
COc1cc(OC)cc(-c2nc3ccccc3c(=O)n2OC(=O)c2ccc(Br)cc2)c1	-	71	-	-	-
O=C(CN1C(=O)COc2ccccc21)Nc1ccc2c(c1)OCCO2	-	54	-	-	-
COc1ccc(C2=CC(=O)N(Nc3ccccc3)C2=O)cc1	-	.	.	-	.
O=C(NNC(=O)c1ccncc1)NC1CCCCC1	-	.	.	-	.
O=[N+]([O-])c1ccc(CN2CCCCCC2)s1	-	-	.	-	54
Cc1cc(C)c(C#N)c(SCC2COc3ccccc3O2)n1 (configuration not stated)	3.5	-	-	8.5	-
CCN1CCN(C(=O)Nc2ccccc2OC)CC1	.	.	-	-	-
Cc1cccc(C(=O)c2cnc3ccccc3c2-c2ccccc2)c1	.	-	-	9.9	-
Cc1ccc(NC(=O)COC(=O)/C(=C/c2cccs2)c2cccs2)cc1S(=O)(=O)N(C)C	-	-	-	8.9	-
CCCc1c2ccccc2nc2ccccc12	-	-	85	-	-
SMILES	Insulin prom up	Yeast life ext	Insulin prom inh	RAM inhibit	BB579 growth dn
Cc1ccc(S(=O)(=O)ON2C(=O)c3cccc4cccc(c34)C2=O)cc1	-	34	-	-	-
COc1cc(NC(=O)Cn2c(=O)n(CC3CCCO3)c(=O)c3ccccc32)cc(OC)c1 (configuration not stated)	-	.	-	10	.
Cc1nc(NC(C)(C)CO)c([N+](=O)[O-])cc1[N+](=O)[O-]	-	-	-	-	-
O=C(CSc1nccc(=O)[nH]1)NCc1ccco1	-	.	.	.	.
CCc1nnc(NS(=O)(=O)c2ccc(NC(=O)/C=C/c3ccccc3Cl)cc2)s1	-	.	.	8.8	.
C=CCSc1nnc(NC(=O)c2cccc(S(=O)(=O)N3CCOCC3)c2)s1	3.2	-	-	-	-
Cc1cc(NC(=O)CSc2cc(Cl)ccc2Cl)n(-c2ccccc2)n1	-	-	.	-	-
COC(=O)[C@@]1(Cc2ccc(OC)cc2)[C@H]2c3cc(C(=O)N4CCCC4)n(CCSCCO)c3C[C@H]2CN1C(=O)c1ccccc1	-	-	-	-	-
Cc1c(O)nc(SCC(=O)Nc2ccc3c4c(cccc24)CC3)n(-c2ccc(F)cc2)c1=O	-	-	-	9.2	-
CCO[C@@H]1OC(C(=O)N2CCN(Cc3ccccc3)CC2)=C[C@H](c2coc3ccccc3c2=O)[C@H]1CCCO	-	.	.	-	.
C=CCc1ccccc1OCCSc1nc2ccc([N+](=O)[O-])cc2s1	.	-	-	11	-
Cc1nc2cc(F)ccc2n1C1CCN(C(=O)c2c(F)cccc2F)CC1	-	.	-	-	.
